Data as given in ChEMBL document CHEMBL1914395, “Design, synthesis, and biological evaluation of callophycin A and analogues as potential chemopreventive and anticancer agents” (Bioorg Med Chem, 2011).

How the values were obtained:
[1] = biological target: NAD(P)H dehydrogenase [quinone] 1 (Mus musculus) (UniProt Q64669); assay: Induction of quinone reductase 1 activity in mouse Hepa-1c1c7 cells assessed as cell survival at 50 uM by MTT assay relative to control; format: cell-based
[2] = biological target: NAD(P)H dehydrogenase [quinone] 1 (Mus musculus) (UniProt Q64669); assay: Induction of quinone reductase 1 activity in mouse Hepa-1c1c7 cells at 50 uM by MTT assay relative to untreated control; format: cell-based
In short: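 Hepa 1c1c7 murine hepatoma cells treated with compound at 50 μM. QR1 measured by NADPH-dependent, menadiol-mediated reduction of MTT to formazan. Protein measured by crystal violet staining of identical plates. Specific activity is nmol formazan per mg protein per min. Induction ratio is treated versus DMSO-treated control.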

MCF7 = assay: Antiproliferative activity against human MCF7 cells assessed as survival at 50 uM after 72 hrs by SRB assay relative to control; format: functional; conditions: MCF7, 72 h, read-out: Survival
In short: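 MCF7 cells (1 × 10^4 per well) were plated onto compound and kept at 37°C, 5% CO2 for 72 h. Cells were fixed in 10% TCA for 30 min and stained with 0.4% SRB in 1% acetic acid for 30 min. Bound dye was dissolved in 10 mM Tris (pH 10.0) and read at 515 nm. Survival is given as % of DMSO-treated controls, screened at 50 μM.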

HEK293 [3] = assay: Inhibition of TNF-alpha-induced NFkappaB activation in human HEK293 cells at 50 uM after 6 hrs by luciferase assay relative to control; format: cell-based
In short: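 Cells incubated 6 h with TNFα plus test compound, then luciferase activity measured. Results expressed as percent of TNFα-treated control. Screening concentration 50 μM.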

[4] = biological target: T1, Nitric oxide synthase, inducible (Mus musculus) (UniProt P29477); assay: Inhibition of iNOS-mediated nitric oxide production in LPS-stimulated mouse RAW 264.7 cells assessed as cell survival at 50 uM pretreated 15 mins before LPS challenge measured after 20 hrs relative to control; format: cell-based
T1 sequence (whole entry): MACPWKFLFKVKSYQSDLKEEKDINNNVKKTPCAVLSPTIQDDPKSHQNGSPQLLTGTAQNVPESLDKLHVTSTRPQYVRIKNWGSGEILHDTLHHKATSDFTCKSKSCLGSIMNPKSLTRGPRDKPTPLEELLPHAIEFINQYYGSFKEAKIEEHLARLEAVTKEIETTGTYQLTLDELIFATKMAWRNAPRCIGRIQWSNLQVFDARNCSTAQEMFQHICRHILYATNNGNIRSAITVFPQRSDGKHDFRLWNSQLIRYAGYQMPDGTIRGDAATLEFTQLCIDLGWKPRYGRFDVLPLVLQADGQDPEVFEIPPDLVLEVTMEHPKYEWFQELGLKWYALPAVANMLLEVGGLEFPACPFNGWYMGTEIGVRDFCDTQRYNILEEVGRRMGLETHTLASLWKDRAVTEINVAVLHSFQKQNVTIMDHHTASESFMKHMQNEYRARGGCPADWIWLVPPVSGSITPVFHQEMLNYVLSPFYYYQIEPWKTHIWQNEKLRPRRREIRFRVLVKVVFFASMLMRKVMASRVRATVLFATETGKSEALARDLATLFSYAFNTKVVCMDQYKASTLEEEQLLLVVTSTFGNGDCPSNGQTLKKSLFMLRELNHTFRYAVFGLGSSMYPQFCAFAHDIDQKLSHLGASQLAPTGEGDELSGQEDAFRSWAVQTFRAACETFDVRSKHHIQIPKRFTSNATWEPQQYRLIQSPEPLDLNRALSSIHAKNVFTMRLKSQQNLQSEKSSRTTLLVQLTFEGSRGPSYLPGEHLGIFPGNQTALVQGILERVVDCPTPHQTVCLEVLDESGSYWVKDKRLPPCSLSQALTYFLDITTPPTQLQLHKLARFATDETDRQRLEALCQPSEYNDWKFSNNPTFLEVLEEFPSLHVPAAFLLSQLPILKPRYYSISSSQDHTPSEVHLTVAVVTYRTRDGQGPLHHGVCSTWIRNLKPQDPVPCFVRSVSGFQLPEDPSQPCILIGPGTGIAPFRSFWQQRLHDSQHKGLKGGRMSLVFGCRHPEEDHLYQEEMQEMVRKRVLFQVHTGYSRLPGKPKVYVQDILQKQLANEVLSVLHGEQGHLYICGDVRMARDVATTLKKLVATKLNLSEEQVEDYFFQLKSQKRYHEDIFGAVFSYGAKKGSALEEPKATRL
In short: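 RAW 264.7 cells were incubated at 37°C, 5% CO2 for 24 h. They were then exposed to compound for 15 min before LPS (1 μg/mL) was added for 20 h. Cytotoxicity was measured by SRB staining under the same conditions. Survival is expressed as % relative to vehicle-treated controls at 50 μM.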

[5] = biological target: T1, Nitric oxide synthase, inducible (Mus musculus); assay: Inhibition of iNOS-mediated nitric oxide production in LPS-stimulated mouse RAW 264.7 cells at 50 uM pretreated 15 mins before LPS challenge measured after 20 hrs relative to control; format: cell-based
In short: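 RAW 264.7 cells cultured 24 h at 37°C, then given serially diluted compounds for 15 min before LPS (1 μg/mL) for 20 h. Nitrite in the medium measured with Griess reagent at 540 nm against a sodium nitrite standard curve. Cytotoxicity checked by SRB under the same conditions.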

HEK293 [6] = assay: Inhibition of TNF-alpha-induced NFkappaB activation in human HEK293 cells assessed as cell survival at 50 uM after 6 hrs by luciferase assay relative to control; format: cell-based
Aromatase = biological target: T2, Aromatase (Homo sapiens, UniProt P11511); assay: Inhibition of aromatase at 50 uM after 10 mins preincubation by plate reader relative to control
T2 sequence (P11511 whole entry): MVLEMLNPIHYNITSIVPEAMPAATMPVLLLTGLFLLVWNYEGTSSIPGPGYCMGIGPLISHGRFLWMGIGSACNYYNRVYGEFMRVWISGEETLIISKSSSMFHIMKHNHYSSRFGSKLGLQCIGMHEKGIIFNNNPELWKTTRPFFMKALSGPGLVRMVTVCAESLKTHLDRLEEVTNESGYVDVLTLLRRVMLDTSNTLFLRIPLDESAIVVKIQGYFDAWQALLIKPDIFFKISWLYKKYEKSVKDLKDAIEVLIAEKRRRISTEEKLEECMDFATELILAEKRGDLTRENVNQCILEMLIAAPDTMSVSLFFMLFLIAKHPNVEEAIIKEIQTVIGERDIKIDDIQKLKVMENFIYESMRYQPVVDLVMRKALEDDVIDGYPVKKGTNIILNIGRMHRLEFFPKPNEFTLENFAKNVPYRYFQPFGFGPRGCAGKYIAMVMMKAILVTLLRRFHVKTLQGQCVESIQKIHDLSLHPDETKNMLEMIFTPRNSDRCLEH
In short: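 CYP19 enzyme. Compound pre-incubated 10 min with an NADPH-regenerating system (NADP+, glucose 6-phosphate, G6PDH, MgCl2, albumin) in 50 mM potassium phosphate pH 7.4. Enzyme and 0.4 μM dibenzylfluorescein substrate then added, 30 min at 37 °C. Quenched with 2 N NaOH and incubated a further 2 h at 37 °C. Fluorescence read at ex 485/em 530 nm. Compound tested at 50 μM.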

Chain of NAD(P)H dehydrogenase [quinone] 1 (Mus musculus) (Q64669 whole entry): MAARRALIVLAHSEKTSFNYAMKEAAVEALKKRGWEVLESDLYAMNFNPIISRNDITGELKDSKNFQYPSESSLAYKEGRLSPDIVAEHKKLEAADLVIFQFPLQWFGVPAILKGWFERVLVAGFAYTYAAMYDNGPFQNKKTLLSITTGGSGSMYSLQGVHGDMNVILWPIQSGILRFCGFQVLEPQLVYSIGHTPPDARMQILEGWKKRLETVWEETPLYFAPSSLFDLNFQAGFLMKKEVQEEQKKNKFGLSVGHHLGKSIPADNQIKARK

Structure (SMILES): COC(=O)[C@@H]1Cc2c([nH]c3ccccc23)CN1S(C)(=O)=O
- Survival [1]: 85.8%
- Ratio [2]: 1.6
- viability at 50 µM (MCF7): 72.5%
- inhibition (HEK293 [3]): 38.6%
- Survival [4]: 91.9%
- inhibition [5]: 10.6%
- Survival (HEK293 [6]): 153%
- inhibition at 50 µM (Aromatase): 30.5%

Structure (SMILES): C#CCN1Cc2[nH]c3ccccc3c2C[C@H]1C(=O)OC
- Survival [1]: 89.6%
- Ratio [2]: 1.7
- viability at 50 µM (MCF7): 81.1%
- inhibition (HEK293 [3]): 21.1%
- Survival [4]: 84.4%
- inhibition [5]: 22.3%
- Survival (HEK293 [6]): 117%
- inhibition at 50 µM (Aromatase): 24.4%

Structure (SMILES): O=C(O)[C@H]1Cc2c([nH]c3ccccc23)CN1
- Survival [1]: 90.7%
- Ratio [2]: 0.8
- Survival [4]: 95.9%
- inhibition [5]: 3.5%
- Survival (HEK293 [6]): 95.4%
- inhibition at 50 µM (Aromatase): 34.9%

Structure (SMILES): C#CCN1Cc2[nH]c3ccccc3c2C[C@@H]1C(=O)O
- Survival [1]: 94.6%
- Ratio [2]: 1.6
- viability at 50 µM (MCF7): 107%
- inhibition (HEK293 [3]): -7.7%
- Survival [4]: 87.9%
- inhibition [5]: 16.4%
- Survival (HEK293 [6]): 72.7%
- inhibition at 50 µM (Aromatase): 23.5%

Structure (SMILES): Cc1ccc(S(=O)(=O)N2Cc3[nH]c4ccccc4c3C[C@H]2C(=O)O)cc1
- Survival [1]: 88.8%
- Ratio [2]: 1.4
- viability at 50 µM (MCF7): 96.5%
- inhibition (HEK293 [3]): 42.5%
- Survival [4]: 85.5%
- inhibition [5]: 7%
- Survival (HEK293 [6]): 272%
- inhibition at 50 µM (Aromatase): 16.9%

Structure (SMILES): O=C(O)[C@@H]1Cc2c([nH]c3ccccc23)CN1 [CYCLOMETHYLTRYPTOPHAN]
- Survival [1]: 99.2%
- Ratio [2]: 1.1
- inhibition (HEK293 [3]): 4.6%
- Survival [4]: 100%
- inhibition [5]: 2%
- Survival (HEK293 [6]): 103%
- inhibition at 50 µM (Aromatase): 20.7%

Structure (SMILES): COC(=O)[C@H]1Cc2c([nH]c3ccccc23)CN1CC1CC1
- Survival [1]: 81.8%
- Ratio [2]: 1.8
- viability at 50 µM (MCF7): 102%
- inhibition (HEK293 [3]): 29.9%
- Survival [4]: 124%
- inhibition [5]: 5.6%
- Survival (HEK293 [6]): 254%
- inhibition at 50 µM (Aromatase): 37.9%

Structure (SMILES): Cc1ccc(S(=O)(=O)N2Cc3[nH]c4ccccc4c3C[C@@H]2C(=O)O)cc1
- Survival [1]: 93.8%
- Ratio [2]: 1.2
- viability at 50 µM (MCF7): 99.8%
- inhibition (HEK293 [3]): 26%
- Survival [4]: 102%
- inhibition [5]: 2.9%
- Survival (HEK293 [6]): 195%
- inhibition at 50 µM (Aromatase): 23%

Structure (SMILES): COC(=O)[C@H]1Cc2c([nH]c3ccccc23)CN1S(=O)(=O)c1ccc(C)cc1
- Survival [1]: 85.8%
- Ratio [2]: 1.3
- inhibition (HEK293 [3]): 25.2%
- Survival [4]: 91.4%
- inhibition [5]: 7.4%
- Survival (HEK293 [6]): 114%
- inhibition at 50 µM (Aromatase): 28.2%

Structure (SMILES): C=CCOC(=O)N1Cc2[nH]c3ccccc3c2C[C@@H]1C(=O)O
- Survival [1]: 93.8%
- Ratio [2]: 1.9
- viability at 50 µM (MCF7): 102%
- inhibition (HEK293 [3]): 49.4%
- Survival [4]: 134%
- inhibition [5]: -4%
- Survival (HEK293 [6]): 204%
- inhibition at 50 µM (Aromatase): 32.9%

Structure (SMILES): O=C(O)[C@H]1Cc2c([nH]c3ccccc23)CN1CC1CC1
- Survival [1]: 102%
- Ratio [2]: 1.8
- viability at 50 µM (MCF7): 113%
- inhibition (HEK293 [3]): 48.4%
- Survival [4]: 130%
- Survival (HEK293 [6]): 169%
- inhibition at 50 µM (Aromatase): 31.5%

Structure (SMILES): O=C(O)[C@H]1Cc2c([nH]c3ccccc23)CN1Cc1ccccc1
- Survival [1]: 108%
- Ratio [2]: 1.8
- inhibition (HEK293 [3]): 41.8%
- Survival [4]: 109%
- inhibition [5]: 9.9%
- Survival (HEK293 [6]): 89.5%
- inhibition at 50 µM (Aromatase): 19.2%

Structure (SMILES): CS(=O)(=O)N1Cc2[nH]c3ccccc3c2C[C@H]1C(=O)O
- Survival [1]: 96.7%
- Ratio [2]: 1.1
- inhibition (HEK293 [3]): 51.1%
- Survival [4]: 94.2%
- inhibition [5]: 6.4%
- Survival (HEK293 [6]): 256%
- inhibition at 50 µM (Aromatase): 26.5%

Structure (SMILES): O=C(O)[C@H]1Cc2c([nH]c3ccccc23)CN1Cc1ccc(O)cc1
- Survival [1]: 91.2%
- Ratio [2]: 1.5
- viability at 50 µM (MCF7): 71.1%
- inhibition (HEK293 [3]): 54.6%
- Survival [4]: 94.7%
- inhibition [5]: 27.8%
- Survival (HEK293 [6]): 133%
- inhibition at 50 µM (Aromatase): 38.4%

Structure (SMILES): CS(=O)(=O)N1Cc2[nH]c3ccccc3c2C[C@@H]1C(=O)O
- Survival [1]: 80.6%
- Ratio [2]: 1.9
- viability at 50 µM (MCF7): 88.7%
- inhibition (HEK293 [3]): -2.3%
- Survival [4]: 93.1%
- inhibition [5]: 5%
- Survival (HEK293 [6]): 178%
- inhibition at 50 µM (Aromatase): 30.7%
